SUMO1-SIM PPI – modulators of human SUMO1-mediated protein-protein interactions; P63165; SUMO1 binding to a labelled peptide, TR-FRET, 1 h; inhibition, % at 20 µM; 360,000 tested, 0.33% active; in the data active = inhibition above about 37%
Target sequence (P63165 whole entry, looked up): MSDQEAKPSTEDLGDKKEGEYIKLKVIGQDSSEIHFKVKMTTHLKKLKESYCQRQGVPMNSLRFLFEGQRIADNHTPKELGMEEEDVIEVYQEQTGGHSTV
DNMT1 inh – blocks human DNA methyltransferase DNMT1. P26358. DNMT1 molecular beacon, Hinp1I cleavage, fluorescence. inhibition (reported as % activation of signal), % at 10 µM. 360,000 tested, 0.83% active; in the data active = inhibition above about 50%
STEP block – inhibitors of human striatal-enriched phosphatase STEP; recombinant STEP, OMFP fluorogenic substrate, fluorescence; P54829; AID 588621; 360,000 tested, 0.25% active; inhibition, % at 20 µM;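 active = inhibition at 20 µM, scaled per plate between control wells, above about 37%, limit read from the data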
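Assay system: isolated STEP enzyme / Timing: 20 min at room temperature, dark / Doses: 20 µM, 1% DMSO / Technique: fluorescence intensity, excitation 480 nm, emission 540 nm / Reagent: fluorogenic phosphatase substrate OMFP at 25 µM final / Measure: percent inhibition scaled to no-enzyme and uninhibited-enzyme controls, plate-pattern corrected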
LMPTP inh – LMPTP (human) inhibition | P24666 | recombinant LMPTP-A, OMFP fluorogenic substrate, fluorescence intensity | inhibition, % at 20 µM | 360,000 tested, 0.22% active | AID 651560;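 active = compounds that cut the enzyme signal by at least half of the control window in the single-dose screen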
Target sequence (P24666 whole entry, looked up): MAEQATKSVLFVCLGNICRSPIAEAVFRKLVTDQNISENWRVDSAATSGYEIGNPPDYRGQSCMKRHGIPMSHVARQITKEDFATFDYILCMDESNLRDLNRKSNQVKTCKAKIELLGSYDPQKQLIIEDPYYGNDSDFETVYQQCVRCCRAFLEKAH
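Test system: LMPTP-A phosphatase enzyme; input: 0.625 nM LMPTP-A final; reagent: OMFP substrate, 400 µM final; compound dosing: 20 µM single dose, 3% DMSO; incubation: 50 min dark incubation at room temperature; measured by: endpoint fluorescence intensity from OMFP dephosphorylation; measure: % inhibition relative to no-enzyme and uninhibited control wells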
Scp-1 inhibitor – inhibitors of human Scp-1 phosphatase. Q9GZU7. Recombinant Scp1, phosphopeptide, malachite green phosphate absorbance. inhibition, % at 20 µM. 340,000 tested, 0.88% active;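 active = inhibition above about 50% at 20 µM, limit read from the data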
Target sequence (Q9GZU7 76-261 limits assumed): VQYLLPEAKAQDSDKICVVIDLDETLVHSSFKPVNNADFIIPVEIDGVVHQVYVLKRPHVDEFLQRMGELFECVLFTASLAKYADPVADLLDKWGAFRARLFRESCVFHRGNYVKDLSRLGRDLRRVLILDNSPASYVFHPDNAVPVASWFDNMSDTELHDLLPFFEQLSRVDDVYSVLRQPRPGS
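Assay system: SCP-1 catalytic fragment, aa 76-261 | Buffer or medium: Tris acetate buffer pH 5.5 with MgCl2 and Tween-20 | Compound: One concentration, 20 µM, with 1.0% DMSO | Also added: Phospho 17-mer peptide substrate | Signal: Absorbance at 630 nm | Incubation: 45 min enzyme reaction at room temperature | Measure: % inhibition of SCP-1 phosphate liberation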
Scp-1 conf – confirmation of human Scp-1 phosphatase inhibitors; shares compounds with Scp-1 inhibitor; recombinant SCP-1 catalytic domain, phosphate release, malachite green absorbance; inhibition, % at 20 µM; 2,500 tested, 61% active; AID 540281
MG interference – interferes with malachite green readout, flagging false Scp-1 hits. shares compounds with Scp-1 inhibitor. Colorimetric interference counterscreen, malachite green absorbance 630 nm. apparent inhibition (interference), % at 20 µM. 2,500 tested, under 10 active. AID 540313;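 also: compounds added after enzyme reaction finished so only phosphate colour detection is probed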
Scp1 DSF – binds human Scp-1, shifting its melting temperature | Recombinant SCP1, Sypro Orange thermal shift Tm | shares compounds with Scp-1 inhibitor | AID 540329 | thermal shift relative to vanadate control, % at 40 µM | 1,500 tested, 25% active;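 active = substances whose mean melting-temperature shift, as a percentage of the reference inhibitor's shift, reaches about 5.3%, limit read from the data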
Of the large screens only hits and unclear results are named; the others gave an inactive call (follow-up assays come after a bar, where shown); ! = a repeat was not active. Most compounds without a hit are left out; they make up all but 1.7% or so of the library.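 The calls were made as follows, unless noted: active = inhibition of at least 30% at 20 µM; inactive = the rest.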

CCOC(=O)C1CCN(C(=O)c2ccc(OCC(=O)Nc3ccc(OCC)cc3)c(OC)c2)CC1	none
O=C(N/N=C/c1ccc(O)c(Br)c1)c1cc2c(ccc3ccccc32)o1	none
Nc1c(C(=O)OCC(=O)Nc2cccc([N+](=O)[O-])c2)[nH]c(=O)[nH]c1=O	Scp-1 inhibitor 66.7 | Scp-1 conf 65.4 | MG interference inactive | Scp1 DSF 6.1
COc1ccccc1-n1cnc2c(c1=O)c1nc3ccccc3nc1n2-c1ccc(C)cc1	Scp-1 inhibitor 87.5 | Scp-1 conf 34.0 | MG interference inactive | Scp1 DSF inactive
Nn1c(CSc2nc3ccccc3o2)nnc1CSc1nc2ccccc2o1	none
O=C(NCC1CCCO1)c1cc(-c2ccccc2F)no1 (configuration not stated)	Scp-1 inhibitor 52.3 | Scp-1 conf inactive | MG interference inactive
CCOc1cccc(/C=N/NC(=O)C2CCCC2)c1O	none
CCC(=O)c1ccc(OCC(=O)OCC(=O)N2c3ccccc3NC(=O)C2(C)C)cc1	none
COC(=O)C1=C(C)NC(=S)NC1c1ccc(OCC(=O)N2CCCCC2)c(OC)c1 (configuration not stated)	none
COc1cc(NC(=O)CSc2nc3c(c(=O)n(C)c(=O)n3C)n2C)cc(OC)c1	none
Cc1ccc(S(=O)(=O)N2CCN(C(=O)Cc3ccc(S(=O)(=O)N4CCOCC4)s3)CC2)cc1	none
c1ccc2[nH]c(-c3ccnc4ccccc34)nc2c1	Scp-1 inhibitor 100! | Scp-1 conf 79 | MG interference inactive | Scp1 DSF inactive
Cn1c(SCc2ccccc2)nc(N)c(N=O)c1=O	none
CNC(=O)OCc1snc(-c2ccccc2)c1COC(=O)NC	none (no result: Scp-1 inhibitor)
O=C(O)c1ccc([N+](=O)[O-])c(CS(=O)(=O)c2ccc(Cl)cc2)c1	Scp-1 inhibitor 66.2 | Scp-1 conf inactive | MG interference inactive
COC(=O)c1ccc(NC(=S)N2CCC(C(N)=O)CC2)cc1	Scp-1 inhibitor 68.3 | Scp-1 conf inactive | MG interference inactive
O=C(NC1CCCCC1)C1CC(=O)N(c2ccccc2)C1 (configuration not stated)	none
Nc1cc(=O)n(Cc2ccco2)c(=S)[nH]1	none (no result: Scp-1 inhibitor)
CN(CC1COc2ccccc2O1)C(=O)Cn1cc(C(F)(F)F)ccc1=O (configuration not stated)	none
CCN(CC)S(=O)(=O)c1ccc(N2CCOCC2)c(NC(=O)c2c3c(nc4ccccc24)CCC3)c1	DNMT1 inh 65.0, Scp-1 inhibitor 67.9 | Scp-1 conf 47.6 | MG interference inactive | Scp1 DSF inactive
CCOC(=O)c1cc(OC)c2cccc(CN3CCC(C)(C(=O)NCCOC)C3)c2c1 (configuration not stated)	none (no result: Scp-1 inhibitor)
Cc1ccnc(NC(c2ccccc2)c2ccc3cccnc3c2O)c1 (configuration not stated)	none
O=C(N/N=C/c1cccc(Br)c1)c1ccc(Br)cc1	LMPTP inh 60, Scp-1 inhibitor 104 | Scp-1 conf 76 | MG interference inactive | Scp1 DSF inactive
Cc1c(C(=O)O)sc(S(=O)(=O)N2CCN(C(=O)Cc3ccc(F)cc3)CC2)c1C(=O)O	none
CCOc1ccc(C(=O)Nc2cccc(-c3nc4cccnc4o3)c2)cc1Cl	Scp-1 inhibitor 83 | Scp-1 conf inactive | MG interference inactive
O=C(Cc1ccc([N+](=O)[O-])cc1)NCC1CCCO1 (configuration not stated)	none
CCCCCn1c(N)c(-c2nc3ccccc3s2)c2c([N+](=O)[O-])nn(C)c(=O)c21	none
O=C(NCC1CCCO1)c1ccccc1 (configuration not stated)	none
Cn1c(NC(=O)Cc2cccc3ccccc23)cc(=O)n(C)c1=O	none | Scp-1 conf inactive | MG interference inactive
CC(O)(c1ccccc1)c1nc(-c2ccc(S(C)(=O)=O)cc2)cs1 (configuration not stated)	none (no result: Scp-1 inhibitor)
CCOC(=O)c1ccc(NC(=O)c2ccccc2)cc1	none
Oc1ccc(/C=N/N=C/c2ccc(O)c(O)c2)cc1O	none
Cc1[nH]c2ccccc2c1C(=O)CNc1nccs1	Scp-1 inhibitor 96.2 | Scp-1 conf inactive | MG interference inactive
CCOc1cccc(/C=N/NC(=O)CC2C(=O)NN=C2C)c1O (configuration not stated)	none | Scp-1 conf inactive | MG interference inactive
CCOC(=O)C(C(=O)Nc1ccccn1)C1CCCCC1 (configuration not stated)	Scp-1 inhibitor 50.3 | Scp-1 conf 76.7 | MG interference inactive | Scp1 DSF inactive
Cc1cc(Cl)ccc1OCC(=O)OC(C)C(=O)N(C)C (configuration not stated)	Scp-1 inhibitor 55.4 | Scp-1 conf 46.3 | MG interference inactive | Scp1 DSF inactive
CC(=O)Nc1ccc(S(=O)(=O)NCCSCc2ccco2)cc1	none
CCOc1cc(/C=C(\C#N)C(=O)Nc2cccc(C(=O)O)c2)cc(Br)c1OC(=O)c1ccc(OC)cc1	none
COc1cc([N+](=O)[O-])ccc1NC(=S)NNC(=O)c1ccc2c(c1)OCO2	none
NS(=O)(=O)c1ccc(NC(=O)COC(=O)c2ccc(S(=O)(=O)N3CCOCC3)cc2)cc1	none
Cc1cc(OCC(=O)OCC(=O)N2c3ccccc3NC(=O)C2(C)C)ccc1Cl	Scp-1 inhibitor 60 | Scp-1 conf 57 | MG interference inactive | Scp1 DSF inactive
Cc1ccc(CN(C)CC(=O)Nc2ccccc2C(=O)NC2CC2)o1	none
COc1ccc(NC(=O)CCNS(=O)(=O)c2cc(Br)ccc2Br)cc1S(N)(=O)=O	none | Scp-1 conf inactive | MG interference inactive
CC1CCN(C(=O)c2cc(-c3ccccc3O)on2)CC1	Scp-1 inhibitor 52.8 | Scp-1 conf inactive | MG interference inactive
CC(=O)Nc1cccc(NC(=O)CSc2ccc(-c3ccco3)nn2)c1	Scp-1 inhibitor 69.7 | Scp-1 conf inactive | MG interference inactive
COc1cccc2cc(C(=O)NCc3ccco3)c(=O)oc12	none
O=C(Nc1cccc(NC(=O)c2ccc(Cl)cc2Cl)c1)c1cccnc1	none
COc1ccc2cc3cc(C(=O)NCc4ccco4)oc3nc2c1	Scp-1 inhibitor 61 | Scp-1 conf 56 | MG interference inactive | Scp1 DSF inactive
Cc1nnc2c(NCCC(C)C)nc3ccccc3n12	none
